# Data as given in article PMC7683378 (Journal of autoimmunity, 2020).
# Legend:
# [1] = system: 5KC cells (TCR specific for the InsB:9-23–DQ8 complex); assay: Cellular antigen presentation assay; assay type: cell-based, mouse; conditions: BSM cells + 5KC cells incubated with the peptide; IL-2 by Luminex
# Method in brief: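 HLA-DQ8-homozygous BSM B-cells (RPMI, 10% FBS, 37 °C, 5% CO2): 10^6 cells loaded overnight with 200 μg/ml InsB:9-23 (scrambled InsB:9-23 or gliadin as negative peptides), washed twice with PBS, then given RI-D-peptide or scrambled control for 2 h at 37 °C. 5KC mouse T-hybridoma cells with human TCR added 1:1, overnight. Supernatant IL-2 by Luminex; anti-CD3/CD28 beads as positive control; 4–5 independent experiments.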
# [2] = system: lymphocytes from immunized SJL-DQ8 mice; assay: Ex vivo cytokine production; assay type: cell-based, mouse; conditions: all peptides 20 μg/ml, 48 hours, Luminex; 20 SJL-DQ8 mice
# Method in brief: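 Lymphocytes from spleens and draining nodes of SJL-DQ8 mice (6–8 weeks) immunised s.c. with 150 μg InsB:9-23 in CFA and boosted in IFA. Plated at 2×10^5 cells/well in RPMI/10% FBS with medium, InsB:9-23 with or without RI-D-peptides or scrambled versions, or scrambled InsB:9-23, all at 20 μg/ml. Supernatants taken at 48 h, kept at −80 °C, cytokines by mouse Milliplex Luminex panel.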
# [3] = system: PBMCs from HLA-DQ8 positive T1D patients; assay: Lymphocyte proliferation; assay type: cell-based, human; conditions: all peptides 20 μg/ml; gated on live T-cells
# Method in brief: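 Fresh Ficoll-isolated PBMCs from patients with at least one DQB*03:02 allele, in RPMI/10% FBS. Stimulated 48 h with InsB:9-23 or scrambled InsB:9-23, with or without RI-D-peptides or scrambled versions, all at 20 μg/ml. Proliferation by CFSE as for mouse lymphocytes, gated on live T-cells. Inhibition = 100 − 100 × (proliferation with/without RI-D-peptide).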
# [4] = system: lymphocytes from immunized SJL-DQ8 mice; assay: ELISPOT of IL-2 and IFN-γ secretion by lymphocytes of immunized SJL-DQ8 mice; assay type: cell-based, mouse; conditions: 5X10^5 lymphocytes, peptides 20 μg/ml, 48 hours
# Method in brief: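 SJL-DQ8 mice (6; 3 female, 3 male) immunised s.c. with 150 μg InsB:9-23 in CFA and boosted in IFA. 5×10^5 spleen/draining-node lymphocytes plated on nitrocellulose wells coated with 4 μg/ml IL-2 or 10 μg/ml anti-IFN-γ capture antibody, 48 h at 37 °C with peptides at 20 μg/ml. Biotinylated detection antibody 2 h, streptavidin-AP 1 h, BCIP/NBT development. Positive response: >20 net SFC/10^6 and P<0.05 (t-test, triplicates).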
# [5] = system: recombinant HLA-DQ8 protein; assay: DELFIA immunoassay: inhibition of binding of other HLA-DQ8-binders; set-up: species or system human; conditions: biotinylated GAD65 or gliadin peptide with RI-D-peptide
# [6] = system: PBMCs from HLA-DQ8 positive T1D patients; assay: Cytokine production; assay type: cell-based, human; conditions: all peptides 20 μg/ml, 48 hours, Luminex; 31 new onset DQ8 positive T1D patients
# Method in brief: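 Fresh PBMCs from heparinised blood (Ficoll) of patients genotyped for at least one DQB*03:02 allele, seeded in RPMI/10% FBS. Stimulated 48 h with InsB:9-23 or scrambled InsB:9-23, with or without RI-D-peptides or scrambled versions, all peptides at 20 μg/ml. Supernatant cytokines by Luminex, as for mouse lymphocytes. Long-standing (>10 years) DQ8 T1D patients served as controls.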
# [7] = system: lymphocytes from immunized SJL-DQ8 mice; assay: Ex vivo lymphocyte proliferation; assay type: cell-based, mouse; conditions: all peptides 20 μg/ml, 5 days, flow cytometry
# Method in brief: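 Spleen/draining-node cells from InsB:9-23-immunised SJL-DQ8 mice, 10^6 cells at 2×10^6/ml in 0.1% BSA/PBS, labelled with 1.5 μM CFSE for 10 min at 37 °C. Quenched with ice-cold RPMI/10% FBS, 5 min on ice, washed three times. Plated at 2×10^5 cells/well with peptides at 20 μg/ml for 5 days. Flow cytometry gated on live singlets; at least triplicates; inhibition = 100 − 100 × (proliferation with/without RI-D-peptide).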
# [8] = system: recombinant HLA-DQ8 protein; assay type: binding, human; conditions: serially diluted to 0.5 μM, 48 hours at 37 °C
# Method in brief: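 DELFIA: recombinant HLA-DQ8 (0.012 mg/ml) with 10 μM biotinylated InsB:9-23, plus RI-D-peptide serially diluted to 0.5 μM final, 48 h at 37 °C in 0.1% BSA/PBS with 0.05% Triton. Then bound on nickel-coated plates 2 h at RT, washed, Eu-streptavidin 30 min at RT, washed, enhancement solution ~1 h. Time-resolved fluorescence gave percent inhibition.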
Sequence,Activation of 5KC T-cells (IL-2 secretion) by the peptide itself [1],IFN-γ production by lymphocytes stimulated with InsB:9-23 [2],IL-2 production by lymphocytes stimulated with InsB:9-23 [2],Lymphocytes proliferation in PBMCs stimulated with InsB:9-23 (CFSE assay) [3],IFN-γ ELISPOT response to InsB:9-23 [4],IL-2 ELISPOT response to InsB:9-23 [4],"Competition with other HLA-DQ8-binders (GAD65, gliadin) [5]",IFN-γ production in PBMCs stimulated with InsB:9-23 [6],IL-2 production in PBMCs stimulated with InsB:9-23 [6],Lymphocyte proliferation induced by InsB:9-23 (CFSE assay) [7],Dose dependence of inhibition of InsB:9-23 binding to HLA-DQ8 [8]
GGREGCVLYLAEVGG [RI-CT],did not activate TCR,significantly blocked,significantly blocked,significantly suppressed,significantly decreased,significantly decreased,competed only with InsB:9-23 and not with other HLA-DQ8-binders,significantly suppressed,significantly suppressed,significantly suppressed,dose-dependent
FFGGREGCVLYLAEVLHSG [RI-EXT],did not activate TCR,significantly blocked,significantly blocked,significantly suppressed,significantly decreased,significantly decreased,competed only with InsB:9-23 and not with other HLA-DQ8-binders,significantly suppressed,significantly suppressed,significantly suppressed,dose-dependent
